SIRT5 block: sirtuin-5 (human) deacylase inhibition | Q9NXA8 | Purified SirT5, succinyl-peptide AMC, trypsin-coupled fluorescence | inhibition, % at 15 µM | hit rate 1.1% among 330,000; in the data active = inhibition above about 15%
Target sequence (Q9NXA8 whole entry, looked up): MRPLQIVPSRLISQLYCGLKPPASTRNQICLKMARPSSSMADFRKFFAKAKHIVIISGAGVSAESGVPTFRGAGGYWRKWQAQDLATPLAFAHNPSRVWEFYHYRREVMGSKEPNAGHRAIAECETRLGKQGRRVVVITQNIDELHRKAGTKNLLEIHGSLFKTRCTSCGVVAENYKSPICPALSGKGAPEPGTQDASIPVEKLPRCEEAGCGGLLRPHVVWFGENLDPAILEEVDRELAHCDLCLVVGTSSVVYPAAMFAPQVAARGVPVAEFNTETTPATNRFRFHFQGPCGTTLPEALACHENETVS
E-sel inducer: induces E-selectin expression in human endothelial cells; HUVEC E-selectin immunofluorescence imaging; normalized: neutral wells 0, TNF-alpha wells 100; activation, % at 7.58 µM; hit rate 0.37% among 260,000;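 active = mean E-selectin-positive cell signal at least 10% of the positive control, reached in at least 60% of replicates, without over 20% cell loss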
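Read-out basis: % PE-positive cells; Test system: HUVEC primary endothelial cells; Technique: immunofluorescence imaging; Dosing: single-point compound dose.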
Ecoli rRNA inh: selective bacterial rRNA inhibition in E. coli | E. coli WT GFP vs humanized-ribosome RFP mutants, fluorescence, 24 h; active compounds read low; DMSO median 0, no signal -100 | GFP signal change (wild-type ribosome), % (test concentration not listed) | hit rate 1.6% among 350,000;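 active = significant combined selectivity score with lowered wild-type GFP, culture density cut under 30%, mutant RFP and density less affected; inactive = any of these conditions unmet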
MLL AF4-AF9 inh: inhibitors of human MLL-AF4/AF9 interaction; P42568; AlphaScreen, biotin-AF4 peptide binding to FLAG-AF9; inhibition, % at 10 µM; hit rate 0.47% among 350,000;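 active = every replicate reaching a set inhibition limit, whatever the replicate mean, cut at about 25% in these data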;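 also: 0% = plate neutral control median and 100% = total signal loss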
ERAP1 inh: ERAP1 (human) enzyme inhibition; recombinant ERAP1, Leu-AMC fluorescence, 60 min; inhibition, % at 10.7 µM; hit rate 0.15% among 340,000; AID 652197;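 active = mean replicate inhibition of at least 30%, or all replicates individually reaching that 30% level; inactive = mean below 30% and not every replicate reaching it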;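 also: 0% = neutral control wells and 100% = L-leucinethiol positive control wells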
S100A4 inh HTS: inhibitors of human S100A4 binding to myosin IIA peptide. P26447. S100A4/TAMRA-MyoIIA peptide fluorescence polarization. inhibition, % at 10.7 µM. hit rate 0.14% among 360,000. AID 652163;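 active = mean inhibition of at least 70% across replicates, with every replicate also reaching that level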
Target sequence (P26447 whole entry, looked up): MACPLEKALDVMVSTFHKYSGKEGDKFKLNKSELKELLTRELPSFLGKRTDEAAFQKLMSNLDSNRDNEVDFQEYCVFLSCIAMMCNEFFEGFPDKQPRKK
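Material: S100A4 monomer (human). Medium: Calcium-containing HEPES buffer, pH 7.2. Probe or stimulus: labelled myosin peptide probe, 5 nM. Compound dosing: one concentration per compound. Timing: polarization read 5 min after assay mix addition, stable 5–60 min. Benchmarks: DMSO as neutral control, TFP as positive control.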
Numbers without * were called inactive; . = not tested or not shown. Shown are actives, neighbours in structure and some others; about 3.4% of the full set was active somewhere.

SMILES | SIRT5 block | E-sel inducer | Ecoli rRNA inh | MLL AF4-AF9 inh | ERAP1 inh | S100A4 inh HTS
COc1cccc(-c2ccc([C@@H]3[C@H]4CN(C(=O)C5CCCCC5)CC(=O)N4[C@H]3CO)cc2)c1 | 0.8 | 0.5 | -7.4 | 1.6 | -0.7 | -20.0
COc1ccc(Cl)cc1NC(=O)NCC1CCN(C(=O)OC(C)(C)C)CC1 | -1.1 | . | -20.4* | -0.9 | -1.9 | 5.5
CCOC(=O)C1=NNC(C(=O)c2ccccc2)C1c1ccc(C)cc1 (centres undefined) | -2.1 | 5.1 | -25.9* | 2.8 | . | 1.6
Cc1nc(N=Nc2ccc(O)cc2)n[nH]1 | 3.8 | 4.1 | -0.9 | -0.8 | . | -6.4
N[C@@H](CO)c1nnc([C@H](Cc2ccc(O)cc2)NC(=O)C2CCNCC2)o1 | 28.2* | -0.1 | 8.1 | -9.7 | -3.4 | -14.5
O=C(c1ccc(NS(=O)(=O)c2ccc(F)cc2)cc1)N1CCCCCC1 | 16.7* | -0.2 | 0.7 | 9.0 | -0.3 | -7.6
Cc1noc(C)c1S(=O)(=O)Nc1ccc2c(c1)C(=O)N([C@H](C)CO)C[C@@H](C)[C@H](CN(C)Cc1ccc3c(c1)OCO3)O2 | 4.1 | 26.1* | -1.6 | 0.0 | 2.0 | 3.6
CCC(=O)N1CC(=O)N2[C@H](CO)[C@H](c3ccc(-c4cccnc4)cc3)[C@H]2C1 | 0.0 | 0.0 | 3.4 | -2.0 | -1.9 | -9.8
CC12CCC(=O)N1C(C(=O)Nc1nc(-c3ccc(F)c(F)c3)cs1)CS2 (centres undefined) | 15.2* | 1.0 | 2.0 | 7.0 | 2.9 | 5.2
COc1ccc(CCCNC(=O)C2CCC(=O)N(Cc3ccc(Cl)cc3)C2)cc1 (centres undefined) | 31.8* | . | -20.1 | 1.0 | 1.2 | -1.5
c1ccc(C[C@H]2CNCCN2CCc2cccc3ccccc23)cc1 | -6.0 | 0.0 | -15.8 | 14.2 | -0.5 | -7.5
Cc1nc(-c2ccccc2)sc1C(=O)NS(=O)(=O)c1ccc(CN2CCN(c3ccccc3)CC2)cc1 | 21.8* | 8.1 | -41.3 | 12.6 | . | -1.3
C/C(CC(=O)Nc1cc(Cl)ccc1C)=N\NC(=O)C(=O)N1CCCC1 | 28.4* | -0.3 | 2.3 | -1.8 | 1.2 | 2.1
COc1ccccc1CNC(=O)C1CCC(CNS(=O)(=O)c2cccs2)CC1 (centres undefined) | -0.8 | . | -2.0 | 0.4 | -2.6 | 0.4
COc1ccc(CCN(C)CCc2ccc(OC)c(OC)c2)cc1OC | -1.2 | -0.1 | . | -1.9 | -0.8 | -2.6
O=C(C[C@H]1CC[C@@H]2[C@H](COC[C@@H](O)CN2C(=O)Nc2ccc(F)cc2)O1)NCc1ccncn1 | -2.8 | -0.1 | 4.2 | -2.1 | 1.7 | -7.9
COc1ccc(-c2sc(Nc3ccccc3)n[n+]2-c2ccccc2)cc1Br | . | -0.1 | 3.6 | -5.7 | -0.3 | 4.1
Cc1ccc(C(=O)O/N=C(\c2ccccc2)c2cccnc2)cc1 | 33.4* | . | -9.4 | 1.4 | -2.7 | -4.0
CCOc1ccccc1NC(=O)c1cccc(NC(=O)C(C)C)c1 | -3.0 | -0.1 | -9.7 | 0.1 | 4.0 | 1.1
CCC(=O)N[C@H]1CC[C@@H](CCNC(=O)Nc2ccc(C(F)(F)F)cc2)O[C@H]1CO | -2.0 | 0.2 | -57.4 | -0.3 | -2.3 | -1.6
Nc1cccn2c(-c3ccc(Cl)c(Cl)c3)cnc12 | -3.4 | . | -26.1* | 8.1 | 1.1 | 2.0
CN1CCN(C(=O)C[C@H]2CC[C@@H]3[C@H](COC[C@H](O)CN3CC3CCOCC3)O2)CC1 | 10.1 | 0.0 | -2.8 | -3.6 | 0.2 | 7.5
COc1ccc(CN(C)Cc2c(O)ccc3cc(Br)ccc23)cc1OC | 1.3 | . | -23.2* | 5.6 | 4.1 | -1.0
CCOc1cc(/C=C/c2cccc[n+]2C)ccc1OCC(=O)Nc1ccc(C)cc1 | 2.5 | . | 3.7 | 4.8 | 72.7* | 2.0
Cc1ccc(-c2nn(-c3cc(N4CCNCC4)ccc3[N+](=O)[O-])c(=O)c3ccccc23)cc1 | -0.5 | 66.4* | -13.7 | 1.7 | -0.8 | -3.6
SMILES | SIRT5 block | E-sel inducer | Ecoli rRNA inh | MLL AF4-AF9 inh | ERAP1 inh | S100A4 inh HTS
Cc1noc(C)c1NC(=O)N(C)C[C@@H]1Oc2ccc(NS(=O)(=O)c3c(C)noc3C)cc2C(=O)N([C@@H](C)CO)C[C@H]1C | . | 4.6 | 0.7 | . | . | .
CCC(=O)Nc1ccc2c(c1)OC[C@H](C)N(C(=O)CC)C[C@H](C)[C@@H](OC)CN(C)C2=O | -1.7 | -0.3 | 2.0 | -2.8 | 2.1 | -9.4
O=C(O)c1ccc2c(c1)C1C=CCC1C(c1ccncc1)N2 (centres undefined) | -2.3 | 0.4 | 6.2 | -1.5 | . | -20.0
Cc1ccccc1NCC(=O)Nc1cc(S(=O)(=O)N2CCCCC2)ccc1C | 2.5 | . | 5.5 | -3.3 | -0.8 | 1.7
Cc1ccc(S(=O)(=O)N(C)C[C@@H]2OCCCC[C@@H](C)Oc3ccc(NS(=O)(=O)c4ccccc4)cc3C(=O)N([C@@H](C)CO)C[C@@H]2C)cc1 | 20.6* | -0.2 | 1.4 | 1.8 | 1.9 | -1.5
COc1cc2[nH]c(=S)nc(NCc3ccccc3)c2cc1OC | -2.0 | 0.4 | -15.9* | -0.1 | -1.0 | -9.4
CO[C@@H]1CN(C)C(=O)c2cc(NC(=O)Nc3ccccc3Cl)ccc2OC[C@@H](C)N(C)C[C@H]1C | 0.6 | 6.6 | -0.5 | 0.2 | -1.6 | -13.6
Cc1ccc(-c2nc3c(Br)cc(C)cn3c2Cc2cccc(Cl)c2)cc1 | -3.0 | 0.2 | -5.6 | 0.3 | 0.2 | -11.1
Cc1ccc(S(=O)(=O)N(C)C[C@@H]2Oc3ncc(C#Cc4ccc(C(F)(F)F)cc4)cc3C(=O)N([C@H](C)CO)C[C@@H]2C)cc1 | 24.8* | -0.2 | -0.1 | -2.8 | 0.5 | 3.7
